This passage reports IC50, Ki and ED50 results from ChEMBL document CHEMBL1130431, “Synthesis and biochemical evaluation of N-(4-phenylthiazol-2-yl)benzenesulfonamides as high-affinity inhibitors of kynurenine 3-hydroxylase” (J Med Chem, 1997).

Assay [1] concerns the target T1, Kynurenine 3-monooxygenase (Rattus norvegicus, UniProt O88867). Nature of the assay: Inhibition of rat kidney Kynurenine 3-hydroxylase. In short, it runs like this: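 The enzyme source was a crude mitochondrial fraction from rat kidney. The assay used 0.1 M K-phosphate pH 7.4 with 100 µM L-kynurenine plus 0.1 µCi L-[3-3H]kynurenine, 200 µM NADPH, and an NADPH-regenerating system, with 30 µg protein. Inhibitor was preincubated 15 min at 37 °C, then the reaction ran 10 min at 37 °C. Charcoal removed substrate and 3H2O was counted.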

Assay [2] concerns the target T1, Kynurenine 3-monooxygenase. Nature of the assay: Inhibitory constant against Kynurenine 3-hydroxylase. In short, it runs like this:
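Competitive-inhibition kinetics on rat kidney crude mitochondrial kynurenine 3-hydroxylase. L-[3-3H]kynurenine saturation experiments with NADPH 200 μM plus a glucose 6-phosphate regenerating system, in 0.1 M potassium phosphate pH 7.4 at 37 °C. No preincubation; the enzyme was added to start the reaction. Read-out was tritiated water counted after charcoal removal of substrate. Ki was taken from replots of apparent Km versus inhibitor concentration; three experiments.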

Assay [3] addresses Kynurenine 3-monooxygenase (Rattus norvegicus) (UniProt O88867). Kind of assay: Compound was evaluated for ex vivo inhibition of Kynurenine 3-hydroxylase activity in liver of rat after injecting perorally. In kind it is tissue-based. The method, boiled down: (§1)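 Rats got oral doses in 0.1% Tween-80 suspension (0.5 mL/100 g), five or six doses with four or five animals per dose, and were decapitated 2 h later. Kidney or liver was homogenized in 9 volumes of 0.32 M sucrose/5 mM Tris-HCl pH 7.4 with 0.5 mM PMSF. 25 µL homogenate was assayed by [3H]water release with 2 min incubation.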

Assay [4] has the same target. Nature of the assay: Compound was evaluated for ex vivo inhibition of Kynurenine 3-hydroxylase activity in kidney of rat after injecting perorally. The class given is tissue-based. In short, it runs like this:
as §1

For assay [5], the system named is Kynurenine 3-monooxygenase (Meriones unguiculatus). Nature of the assay: Compound was evaluated for ex vivo inhibition of Kynurenine 3-hydroxylase activity in Liver from Gerbils after injecting perorally. The note with it: Gerbillinae.
The test system is the same in assay [6]. Nature of the assay: Compound was evaluated for ex vivo inhibition of Kynurenine 3-hydroxylase activity in brain from Gerbils after injecting perorally. The note with it: Gerbillinae.
Assay [7] has the same test system. Nature of the assay: Compound was evaluated for ex vivo inhibition of Kynurenine 3-hydroxylase activity in Kidney from Gerbils after injecting perorally. The note with it: Gerbillinae.

T1 sequence (O88867 whole entry): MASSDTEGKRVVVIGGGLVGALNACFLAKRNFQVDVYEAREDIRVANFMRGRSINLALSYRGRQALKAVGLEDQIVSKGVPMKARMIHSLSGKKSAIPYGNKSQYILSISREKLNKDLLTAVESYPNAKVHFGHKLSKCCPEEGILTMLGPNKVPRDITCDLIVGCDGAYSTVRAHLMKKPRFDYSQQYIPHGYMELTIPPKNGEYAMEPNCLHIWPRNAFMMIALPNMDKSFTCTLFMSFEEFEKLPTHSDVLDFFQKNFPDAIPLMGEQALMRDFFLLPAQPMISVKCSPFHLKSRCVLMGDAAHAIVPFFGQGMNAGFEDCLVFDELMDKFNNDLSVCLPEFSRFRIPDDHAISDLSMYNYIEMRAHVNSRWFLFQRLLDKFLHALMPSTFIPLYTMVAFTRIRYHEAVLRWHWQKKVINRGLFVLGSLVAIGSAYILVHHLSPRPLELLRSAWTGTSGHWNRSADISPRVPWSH
Sequence of Kynurenine 3-monooxygenase (Rattus norvegicus) (O88867 whole entry, looked up): as the sequence (O88867 whole entry) above

Regarding `Cc1ccc(S(=O)(=O)Nc2nc(-c3ccc(Cl)cc3)cs2)cc1`, half-maximal inhibition in assay [1] (IC50) required 56 nM. On the same count and under the same terms, under `O=C(O)CCC(=O)c1cccc([N+](=O)[O-])c1` stands 5770 nM. `COc1ccc(S(=O)(=O)Nc2nc(-c3cccc([N+](=O)[O-])c3)cs2)cc1OC`: inhibition in assay [1] was half-maximal at 37 nM (IC50). Besides, affinity in assay [2] was put at a Ki of 4.8 nM.

For the compound `COc1ccc(-c2csc(NS(=O)(=O)c3ccc(C)cc3)n2)cc1`, half-maximal inhibition in assay [1] (IC50) was put at 240 nM. For `COc1ccc(S(=O)(=O)Nc2nc(-c3cc(C(F)(F)F)ccc3F)cs2)cc1OC`, the ED50 in assay [3] was 5.3 µmol/kg; in assay [4], 6.6 µmol/kg; in assay [5], 0.9 µmol/kg; in assay [6] it was 5.2 µmol/kg; in assay [7], 1.8 µmol/kg. In assay [1], the concentration for half-maximal inhibition (IC50) was found to be 39 nM.

On to `COc1ccc(S(=O)(=O)Nc2nc(-c3cccc([N+](=O)[O-])c3)cs2)cc1`, for which the figures for the ED50 in assay [3] and in assay [4] were 9 µmol/kg and 3 µmol/kg, respectively. For the same compound, the IC50 in assay [1] came out at 51 nM. Turning to `O=C(O)c1[cH-]c(-c2cccc([N+](=O)[O-])c2)[o+]n1`, 2680 nM corresponded to half-maximal inhibition in assay [1] (IC50). In the case of `Cc1ccc(S(=O)(=O)Nc2nc(-c3cccc([N+](=O)[O-])c3)cs2)cc1`, the 50% effective dose (ED50) in assay [3] was 33.4 µmol/kg; in assay [4], 13.3 µmol/kg. For the same compound, the IC50 in assay [1] was determined as 48 nM. With `O=[N+]([O-])c1cccc(-c2cc(-c3nn[nH]n3)no2)c1`, the IC50 in assay [1] is 1160 nM. In assay [1], `O=[N+]([O-])c1cccc(-c2csc(NS(=O)(=O)c3ccc(Cl)c(Cl)c3)n2)c1` showed an IC50 of 120 nM. Same read-out and setting: under `NC(CC(=O)c1cccc([N+](=O)[O-])c1)C(=O)O` (stereo unspecified) stands 774 nM. Take `Nc1ccc(S(=O)(=O)Nc2nc(-c3cc(C(F)(F)F)ccc3F)cs2)cc1`: the ED50 came out at 4.6 µmol/kg in assay [3] and 1.1 µmol/kg in assay [4]. Further, the IC50 in assay [1] stood at 19 nM. `O=[N+]([O-])c1cccc(-c2csc(NS(=O)(=O)c3ccccc3)n2)c1` gave a half-maximal inhibitory concentration (IC50) in assay [1] of 200 nM. Regarding `NC(CC(=O)c1ccc(Cl)c(Cl)c1)C(=O)O` (stereo unspecified), the ED50 in assay [3] stood at 222 µmol/kg; in assay [4], 25.1 µmol/kg. The compound further gave an IC50 in assay [1] of 237 nM. In assay [2], this compound gave a Ki of 95 nM.

In turn, `Cc1ccc(-c2csc(NS(=O)(=O)c3ccc(C)cc3)n2)cc1` returned an IC50 in assay [1] of 76 nM. The same measure, in the same setting: the figure for `Cc1ccc(S(=O)(=O)Nc2nc(-c3ccc(O)c(C)c3)cs2)cc1` is 114 nM; for `Nc1ccc(S(=O)(=O)Nc2nc(-c3cccc([N+](=O)[O-])c3)cs2)cc1` it is 40 nM. On the same count and under the same terms, under `O=[N+]([O-])c1cccc(-c2csc(NS(=O)(=O)c3ccc(Cl)cc3)n2)c1` stands 84 nM.

In turn, `Cc1ccc(S(=O)(=O)Nc2nc(-c3ccccc3)cs2)cc1` displayed an IC50 in assay [1] of 470 nM. On the same count and under the same terms, under `Cc1ccc(S(=O)(=O)Nc2nc(-c3ccc(Cl)c(Cl)c3)cs2)cc1` stands 56 nM.

On to `CC(C)c1ccc(S(=O)(=O)Nc2nc(-c3cccc([N+](=O)[O-])c3)cs2)cc1`, for which half-maximal inhibition in assay [1] (IC50) was put at 990 nM.

In general, IC50 refers to the concentration that gives 50% inhibition. The term Ki denotes the dissociation constant of the complex between target and ligand, obtained from inhibition or displacement. Low values mean higher affinity, high ones lower affinity. By ED50 is commonly meant the midpoint of the dose-response relation.
